This is an account of results in ChEMBL document CHEMBL1944633, “A new generation of radiofluorinated pyrimidine-2,4,6-triones as MMP-targeted radiotracers for positron emission tomography” (J Med Chem, 2012).

Series [1] deals with 72 kDa type IV collagenase (Homo sapiens, UniProt P08253). The experiment in a line: Inhibition of MMP2 using (7-methoxycoumarin-4-yl)acetyl-Pro-Leu-Gly-Leu-(3-(2,4-dinitrophenyl)-L-2,3-diaminopropionyl)Ala-Arg-NH2 as substrate preincubated for 30 mins measured after 10 mins by fluorescence analysis. In short, it runs like this:
(§1)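 Activated enzyme at 2 nM preincubated with inhibitor (10 pM to 1 mM) for 30 min at 37 °C in 50 mM Tris-HCl pH 7.5, 0.2 M NaCl, 5 mM CaCl2, 20 μM ZnSO4, 0.05% Brij 35. Fluorogenic peptide substrate added (10 μL of 50 μM stock to 90 μL mix).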

The target in series [2] is Neutrophil collagenase (Homo sapiens, UniProt P22894). The experiment in a line: Inhibition of MMP8 using (7-methoxycoumarin-4-yl)acetyl-Pro-Leu-Gly-Leu-(3-(2,4-dinitrophenyl)-L-2,3-diaminopropionyl)Ala-Arg-NH2 as substrate preincubated for 30 mins measured after 10 mins by fluorescence analysis. Put shortly:
(§2)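 Activated enzyme at 2 nM preincubated with inhibitor (10 pM to 1 mM) for 30 min at 37 °C in 50 mM Tris-HCl pH 7.5, 0.2 M NaCl, 5 mM CaCl2, 20 μM ZnSO4, 0.05% Brij 35. Fluorogenic peptide substrate added (10 μL of 50 μM stock to 90 μL mix). Fluorescence read at ex 330/em 390 nm. Rates taken from initial 10 min; IC50 by nonlinear regression of rate versus concentration.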

Series [3] deals with Matrix metalloproteinase-9 (Homo sapiens, UniProt P14780). As to the kind of experiment: Inhibition of MMP9 using (7-methoxycoumarin-4-yl)acetyl-Pro-Leu-Gly-Leu-(3-(2,4-dinitrophenyl)-L-2,3-diaminopropionyl)Ala-Arg-NH2 as substrate preincubated for 30 mins measured after 10 mins by fluorescence analysis. In short, it runs like this:
as §1

Series [4] deals with Collagenase 3 (Homo sapiens, UniProt P45452). The experiment in a line: Inhibition of MMP13 using (7-methoxycoumarin-4-yl)acetyl-Pro-Leu-Gly-Leu-(3-(2,4-dinitrophenyl)-L-2,3-diaminopropionyl)Ala-Arg-NH2 as substrate preincubated for 30 mins measured after 10 mins by fluorescence analysis. Put shortly:
as §2

Series [5] is described as follows: Octanol-water partition coefficient, log D of the compound at pH 7.4 by gamma counter. It counts as physicochemical. Put shortly:
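About 20 kBq radioligand shaken 1 min at room temperature in equal volumes (0.5 mL) of PBS pH 7.4 and 1-octanol. Phases separated by centrifugation (3000 rpm, 2 min). Three 100 μL samples per layer gamma-counted. log D7.4 = log(cpm octanol/cpm PBS). Two independent experiments in triplicate, mean ± standard deviation.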

The subject of series [6] is Serum. As to the kind of experiment: Stability of the compound in human serum at 5MBq measured up to 120 mins by HPLC analysis. In kind it is ADME, cell-free. The following applies: 2 h. Put shortly: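 PBS-formulated radioligand (20 μL, 5 MBq) added to 200 μL human serum at 37 °C. 20 μL aliquots taken at 10, 20, 30, 60, 90 and 120 min and quenched in methanol/CH2Cl2 (1:1, 100 μL). Samples centrifuged 2 min; organic layer analysed by radio-HPLC (10–90% CH3CN/water, 0.1% TFA gradient).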

Series [7] concerns Brain. As to the kind of experiment: Drug uptake in BALB/c mouse brain at 5 to 8 MBq measured after 60 mins by CT scanning. It counts as ADME, tissue-based. The conditions noted are these: in vivo, 1 h. Put shortly: (§3)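 Balb/c mice (19–27 g) under isoflurane (1.5%/0.3 L/min) on a heating pad, tail-vein catheter. 5–8 MBq radiotracer in 100 μL with 150 μL saline flush, injected iv 30 s after scan start. Dynamic list-mode small-animal PET for 60 min, iterative resolution-recovery reconstruction. CT acquired afterwards (80 μm). CT-guided volumes of interest gave time–activity curves as %ID.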

Series [8] has as its system Heart. As to the kind of experiment: Drug uptake in BALB/c mouse heart at 5 to 8 MBq measured after 60 mins by CT scanning. In kind it is ADME, tissue-based. The following applies: in vivo, 1 h. In short, it runs like this:
as §3

Series [9] has as its system Lung. As to the kind of experiment: Drug uptake in BALB/c mouse lung at 5 to 8 MBq measured after 60 mins by CT scanning. The following applies: in vivo, 1 h. It counts as ADME. In short, it runs like this:
as §3

A short description of series [10]: Drug uptake in BALB/c mouse skeleton at 5 to 8 MBq measured after 60 mins by CT scanning. It counts as ADME. The conditions noted are these: in vivo, 1 h. Put shortly:
as §3

Series [11] in a line: Drug uptake in BALB/c mouse urinary bladder at 5 to 8 MBq measured after 60 mins by CT scanning. It counts as ADME, tissue-based. The following applies: in vivo, 1 h. In short, it runs like this:
as §3

Series [12] can be described thus: Drug uptake in BALB/c mouse gallbladder at 5 to 8 MBq measured after 60 mins by CT scanning. It counts as ADME, Gall bladder. The conditions noted are these: in vivo, 1 h. In short, it runs like this:
as §3

In series [13] the test system is Intestine. The experiment in a line: Drug uptake in BALB/c mouse intestine at 5 to 8 MBq measured after 60 mins by CT scanning. It counts as ADME, tissue-based. The following applies: in vivo, 1 h. In short, it runs like this:
as §3

For series [14], the system named is Liver. The experiment in a line: Drug uptake in BALB/c mouse liver at 5 to 8 MBq measured after 60 mins by CT scanning. In kind it is ADME. The following applies: in vivo, 1 h. Put shortly:
as §3

In series [15] the test system is Kidney. As to the kind of experiment: Drug uptake in BALB/c mouse kidney at 5 to 8 MBq measured after 60 mins by CT scanning. In kind it is ADME. The conditions noted are these: in vivo, 1 h. Put shortly: as §3
The test system of series [16] is Liver. The experiment in a line: Drug uptake in BALB/c mouse liver at 5 to 8 MBq measured after 10 to 15 mins post injection by CT scanning. The following applies: in vivo. In kind it is ADME.
Series [17] deals with Liver. As to the kind of experiment: Drug uptake in BALB/c mouse liver at 5 to 8 MBq measured after 90 to 120 mins post injection by CT scanning. The following applies: in vivo. It counts as ADME.

SMILES strings stand for the structures. pIC50: −log10 of the molar value.

Usually pIC50 stands for −log10 of the IC50, conventionally taken in molar units. Low readings indicate a high IC50, high ones a low IC50. The term logD denotes lipophilicity at a set pH, counting ionised and neutral species. Higher therefore signals higher lipophilicity.

Chain of Neutrophil collagenase (P22894 whole entry): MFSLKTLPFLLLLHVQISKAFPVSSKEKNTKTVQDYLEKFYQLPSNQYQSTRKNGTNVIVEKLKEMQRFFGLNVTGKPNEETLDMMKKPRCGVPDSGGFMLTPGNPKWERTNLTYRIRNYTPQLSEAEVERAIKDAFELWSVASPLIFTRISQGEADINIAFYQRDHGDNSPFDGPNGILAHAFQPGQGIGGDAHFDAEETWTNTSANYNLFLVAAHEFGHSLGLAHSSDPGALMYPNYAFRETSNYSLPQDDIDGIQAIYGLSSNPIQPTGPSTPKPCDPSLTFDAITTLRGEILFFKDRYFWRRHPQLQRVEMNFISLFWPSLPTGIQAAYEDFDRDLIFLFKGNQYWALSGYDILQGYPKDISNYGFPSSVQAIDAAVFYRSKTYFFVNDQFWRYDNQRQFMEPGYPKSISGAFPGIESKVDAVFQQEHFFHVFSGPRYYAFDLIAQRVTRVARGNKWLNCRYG
Chain of 72 kDa type IV collagenase (P08253 whole entry): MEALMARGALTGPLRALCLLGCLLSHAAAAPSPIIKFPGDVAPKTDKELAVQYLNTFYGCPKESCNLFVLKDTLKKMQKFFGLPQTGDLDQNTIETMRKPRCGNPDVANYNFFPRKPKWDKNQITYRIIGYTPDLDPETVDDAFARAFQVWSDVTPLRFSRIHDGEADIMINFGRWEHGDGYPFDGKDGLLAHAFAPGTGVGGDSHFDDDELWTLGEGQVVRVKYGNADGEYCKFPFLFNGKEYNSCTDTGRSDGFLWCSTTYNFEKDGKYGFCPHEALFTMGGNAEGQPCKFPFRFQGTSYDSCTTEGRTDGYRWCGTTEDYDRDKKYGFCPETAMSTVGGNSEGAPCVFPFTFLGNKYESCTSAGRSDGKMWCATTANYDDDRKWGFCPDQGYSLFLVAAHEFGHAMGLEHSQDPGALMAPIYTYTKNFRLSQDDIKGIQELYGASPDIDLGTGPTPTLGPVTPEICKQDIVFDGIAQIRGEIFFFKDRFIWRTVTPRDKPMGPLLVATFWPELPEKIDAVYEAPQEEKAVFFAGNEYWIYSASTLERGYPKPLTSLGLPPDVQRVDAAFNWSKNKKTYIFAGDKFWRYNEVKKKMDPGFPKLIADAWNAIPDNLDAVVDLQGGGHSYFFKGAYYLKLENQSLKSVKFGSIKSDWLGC
Chain of Matrix metalloproteinase-9 (P14780 whole entry): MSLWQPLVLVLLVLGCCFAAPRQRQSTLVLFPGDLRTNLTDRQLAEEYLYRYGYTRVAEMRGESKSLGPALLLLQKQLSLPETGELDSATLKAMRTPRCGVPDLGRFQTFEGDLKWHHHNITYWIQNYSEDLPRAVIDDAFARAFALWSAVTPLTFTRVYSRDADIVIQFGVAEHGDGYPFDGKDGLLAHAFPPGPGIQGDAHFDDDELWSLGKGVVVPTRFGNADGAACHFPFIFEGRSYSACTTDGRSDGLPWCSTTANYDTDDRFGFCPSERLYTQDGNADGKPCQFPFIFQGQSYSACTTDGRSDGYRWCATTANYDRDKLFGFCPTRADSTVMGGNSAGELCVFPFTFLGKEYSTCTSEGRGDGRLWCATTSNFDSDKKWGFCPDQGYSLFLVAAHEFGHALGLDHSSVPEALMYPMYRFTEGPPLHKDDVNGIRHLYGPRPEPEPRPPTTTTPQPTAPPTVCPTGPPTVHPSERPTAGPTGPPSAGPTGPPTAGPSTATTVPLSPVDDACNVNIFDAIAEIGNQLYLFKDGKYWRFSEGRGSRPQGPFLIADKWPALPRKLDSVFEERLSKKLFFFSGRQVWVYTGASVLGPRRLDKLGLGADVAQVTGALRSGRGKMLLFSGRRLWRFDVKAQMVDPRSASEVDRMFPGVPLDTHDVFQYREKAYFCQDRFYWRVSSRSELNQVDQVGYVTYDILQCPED

`O=C1NC(=O)C(c2ccc(Oc3ccccc3)cc2)(N2CCN(CCOCCOCCOCCOCCOCCOCCOCCOCc3cn(CCF)nn3)CC2)C(=O)N1`: the negative logarithm of the IC50 (pIC50) is 7.36 in [1], 6.82 in series [2], 7.13 in series [3] and 7.03 in [4].

In the case of `O=C1NC(=O)C(c2ccc(Oc3ccccc3)cc2)(N2CCN(CCOCCOCCOCCNC(=O)c3ccc(F)cc3)CC2)C(=O)N1`, the pIC50 in [1] is 8.30; in series [2] it was 7.82; in series [3], 8.40; in [4] it was 7.80.

`O=C1NC(=O)C(c2ccc(Oc3ccccc3)cc2)(N2CCN(CCOCCOCCOCCOCc3cn(CC[18F])nn3)CC2)C(=O)N1` came in with a logD in [5] of 0.78. In addition, the Stability result in series [6] is “Stable”. Also, the Drug uptake result in series [7] was “Not Active”; in [8] it was “Not Active”; in series [9], “Not Active”; in series [10] it was “Active”; in series [11], “Active”; in series [12], “Active”. The Drug uptake result in series [13], in [14], in [15], in series [16] and in [17] was “Active” throughout.

Regarding `O=C1NC(=O)C(c2ccc(Oc3ccccc3)cc2)(N2CCN(CCOCCOCCOCCn3cc(COC(=O)c4ccc(F)cc4)nn3)CC2)C(=O)N1`, the pIC50 is 7.66 in [1], 7.57 in [2], 7.64 in series [3] and 8.15 in series [4].

Consider `O=C1NC(=O)C(c2ccc(Oc3ccccc3)cc2)(N2CCN(CCOCCOCCOCCOCc3cn(CCF)nn3)CC2)C(=O)N1`, for which the pIC50 in series [1] is 7.24; in series [2], 7.24; in [3], 7.57; in [4], 7.29.

For the compound `O=C1NC(=O)C(c2ccc(Oc3ccccc3)cc2)(N2CCN(CCOCCOCCOCCOCc3cn(CCOCCOCCOCCOc4cccnc4F)nn3)CC2)C(=O)N1`, the pIC50 is 6.69 in series [1], 6.97 in series [2], 7.25 in series [3] and 6.22 in series [4].

As for `O=C1NC(=O)C(c2ccc(Oc3ccccc3)cc2)(N2CCN(CCOCCOCCOCCn3cc(CCCCOc4cccnc4F)nn3)CC2)C(=O)N1`, the pIC50 was 7.28 in series [1], 6.94 in series [2], 7.22 in series [3] and 7.40 in [4].

In the case of `O=C1NC(=O)C(NCc2cn(CCOCCOCCOCCF)nn2)(c2ccc(Oc3ccccc3)cc2)C(=O)N1`, the pIC50 in [1] was 7.19; in [2] it was 7.32; in series [3] it was 7.39; in series [4] it was 7.06.

Regarding `O=C1NC(=O)C(NCc2cn(CCOCCOCCOCCOc3cccnc3F)nn2)(c2ccc(Oc3ccccc3)cc2)C(=O)N1`, the pIC50 in series [1] was 7.54; in [2] it was 7.31; in series [3], 8.00; in series [4], 8.05.

Take `O=C1NC(=O)C(c2ccc(Oc3ccccc3)cc2)(N2CCN(c3cccc(F)n3)CC2)C(=O)N1`: the pIC50 in series [1] is 6.69; in series [2] it was 6.89; in [3], 8.05; in series [4] it was 7.32.

Compound `O=C1NC(=O)C(c2ccc(-c3ccccc3)cc2)(N2CCN(c3ccc([N+](=O)[O-])cc3)CC2)C(=O)N1` yielded a logD in series [5] of 2.15. Besides, the negative logarithm of the IC50 (pIC50) in series [1] was 7.64; in series [3], 8.15.

On to `O=C1NC(=O)C(c2ccc(Oc3ccccc3)cc2)(N2CCN(CCOCCOCCOCCn3cc(CNS(=O)(=O)c4ccc(F)cc4)nn3)CC2)C(=O)N1`, for which the pIC50 in series [1] is 7.89; in series [2], 7.72; in [3], 7.70; in series [4], 7.64.

For `CN(Cc1cn(CCOCCOCCOCCN2CCN(C3(c4ccc(Oc5ccccc5)cc4)C(=O)NC(=O)NC3=O)CC2)nn1)S(=O)(=O)c1ccc(F)cc1`, the pIC50 in [1] was 7.92; in series [2], 7.82; in series [3], 8.15; in [4], 7.68.

Regarding `O=C1NC(=O)C(c2ccc(Oc3ccccc3)cc2)(N2CCN(CC[18F])CC2)C(=O)N1`, the logD in series [5] was 2.15. Besides, the pIC50 in series [2] is 6.86; in series [4] it was 6.19.
